# According to paper PMC3337761 (Drug Development and Industrial Pharmacy, 2010):
# Key:
# Solubility in solvents = type: physicochemical
# [1] = Pharmacokinetics in rhesus macaques; type: in vivo, Rhesus Macaques (Macaca mulatta)
# How it was run: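 Two rhesus macaques, fasted overnight with water allowed. Oral powder was mixed into a chocolate treat, with dose set by the amount eaten. After a 2-week washout, i.v. dosing used 5 mg/mL in 25% Cremophor EL/75% PBS. Ketamine 10 mg/kg i.m. for sampling. EDTA plasma taken pre-dose to 24 h, C18 SPE, then LC-ESI-MS (m/z 277; analogue internal standard; calibration 25 nM–2.5 µM). F = dose-normalised AUC po/iv.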
# [2] = male, rhesus monkey, plasma, iv, 5 mg/kg
# [3] = male, rhesus monkey, plasma, po, 50 mg/kg
smiles,measurement,setting,value
"Clc1ccccc1C(c1ccccc1)(c1ccccc1)n1cccn1 [TRAM-34, 1-[(2-chlorophenyl)-diphenylmethyl]-1H-pyrazole]",solubility,"Solubility in solvents; ethanol, organic solvent or mixture",4000 µg/mL
same,solubility in water,Solubility in solvents; water,practically insoluble in water
same,AUC(0-t),[1]; [2],3.64 µM·h
same,Vd,[1]; [2],11.1 L/kg
same,clearance,[1]; [2],53.3 mL/min/kg
same,bioavailability,"[1]; male, rhesus monkey, plasma, oral, 50 mg/kg",0.3%
same,AUC(0-t),[1]; [3],0.103 µM·h
same,Cmax,[1]; [3],22.5 nM
same,Tmax,[1]; [3],2 h
same,Vd,"[1]; oral powder without enteric coating, 50 mg/kg, Rhesus Macaques",6.5 L/kg
